Assay results: ChEMBL document CHEMBL1129368 (J Med Chem, 1996)
pEC50, pKd: −log10 of the molar value. Bridge positions count the residues as written; N and C are the ends. Square brackets hold non-standard residues; d marks the D form. Peptide text beside a SMILES is read from it. Pen = CC(C)(S)[C@H](N)C(=O)O; Sar = CNCC(=O)O

Species: Oryctolagus cuniculus
Assay: Activity of compound in contraction assays performed using isolated rabbit aorta
Assay type: functional
Outline: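 Rings (5 mm) cut from excised aorta, cleaned of adipose tissue, hung in 5 mL organ baths of continuously oxygenated Krebs solution at 37 °C, changed every 15 min. Initial tension 2 g, readjusted until stable (about 90 min equilibration) before testing.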

| Structure (SMILES) | pEC50 |
| --- | --- |
| CNCC(=O)N[C@@H](CCCN=C(N)N)C(=O)N[C@H](C(=O)N[C@H](Cc1ccc(O)cc1)C(=O)N1CCC[C@H]1C(=O)N[C@@H](Cc1c[nH]cn1)C(=O)N1CCC[C@H]1C(=O)N[C@@H](Cc1ccccc1)C(=O)O)C(C)C | 7.03 |
| CNCC(=O)N[C@@H](CCCNC(=N)N)C(=O)N[C@H](C(=O)N[C@@H](Cc1ccc(O)cc1)C(=O)N[C@@H]1CCSS[C@@H]2C[C@H](C(=O)N[C@@H](Cc3ccccc3)C(=O)O)N(C2)C(=O)[C@@H](Cc2cnc[nH]2)NC1=O)C(C)C | 5.75 |
| CNCC(=O)N[C@@H](CCCN=C(N)N)C(=O)N[C@H](C(=O)N[C@@H](Cc1ccc(O)cc1)C(=O)N[C@H](C(=O)N[C@@H](Cc1c[nH]cn1)C(=O)N1CCC[C@H]1C(=O)N[C@@H](Cc1ccccc1)C(=O)O)C(C)C)C(C)C (H-[Sar]RVYVHPF-OH) | 9.46 |
| CC[C@H](C)[C@H](NC(=O)[C@H](Cc1ccc(O)cc1)NC(=O)[C@@H](NC(=O)[C@H](CCCNC(=N)N)NC(=O)[C@@H](N)CC(=O)O)C(C)C)C(=O)N[C@@H](Cc1cnc[nH]1)C(=O)N1CCC[C@H]1C(=O)N[C@@H](Cc1ccccc1)C(=O)O [ANGIOTENSIN II] | 8.34 |

Molecular target: Type-1 angiotensin II receptor (Bos taurus) (UniProt P25104)
Sequence (P25104 whole entry, looked up): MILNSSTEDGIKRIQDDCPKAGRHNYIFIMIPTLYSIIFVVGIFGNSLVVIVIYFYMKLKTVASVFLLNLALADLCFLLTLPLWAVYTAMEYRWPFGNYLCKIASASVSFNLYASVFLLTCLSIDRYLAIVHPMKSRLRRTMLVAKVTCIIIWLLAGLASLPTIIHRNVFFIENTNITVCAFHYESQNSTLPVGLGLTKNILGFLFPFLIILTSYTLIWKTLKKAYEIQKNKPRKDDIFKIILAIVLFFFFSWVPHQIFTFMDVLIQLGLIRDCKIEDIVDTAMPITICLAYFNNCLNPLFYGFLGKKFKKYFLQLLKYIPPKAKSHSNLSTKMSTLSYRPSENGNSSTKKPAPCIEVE
Assay: Binding affinity was determined against Angiotensin II receptor, type 1

| Structure (SMILES) | pKd |
| --- | --- |
| CNCC(=O)N[C@@H](CCCNC(=N)N)C(=O)N[C@H](C(=O)N[C@@H](Cc1ccc(O)cc1)C(=O)N[C@H]1CCSS[C@@H]2C[C@@H](C(=O)N[C@@H](Cc3ccccc3)C(=O)O)N(C2)C(=O)[C@H](Cc2cnc[nH]2)NC1=O)C(C)C | 6.12 |
| CNCC(=O)N[C@@H](CCCN=C(N)N)C(=O)N[C@H](C(=O)N[C@H](Cc1ccc(O)cc1)C(=O)N[C@@H]1CCC(=O)N[C@@H]2C[C@H](C(=O)N[C@H](Cc3ccccc3)C(=O)O)N(C2)C(=O)[C@@H](Cc2c[nH]cn2)NC1=O)C(C)C | < 5.00 |
| CNCC(=O)N[C@@H](CCCNC(=N)N)C(=O)N[C@H](C(=O)N[C@@H](Cc1ccc(O)cc1)C(=O)N[C@@H]1CSS[C@@H]2C[C@H](C(=O)N[C@@H](Cc3ccccc3)C(=O)O)N(C2)C(=O)[C@@H](Cc2cnc[nH]2)NC1=O)C(C)C | 5.64 |
| CNCC(=O)N[C@@H](CCCNC(=N)N)C(=O)N[C@H](C(=O)N[C@@H](Cc1ccc(O)cc1)C(=O)N[C@@H]1CC(=O)N[C@@H]2C[C@H](C(=O)N[C@@H](Cc3ccccc3)C(=O)O)N(C2)C(=O)[C@@H](Cc2cnc[nH]2)NC1=O)C(C)C | < 5.00 |
| CNCC(=O)N[C@@H](CCCNC(=N)N)C(=O)N[C@H](C(=O)N[C@@H](Cc1ccc(O)cc1)C(=O)N[C@H]1CSS[C@@H]2C[C@@H](C(=O)N[C@@H](Cc3ccccc3)C(=O)O)N(C2)C(=O)[C@H](Cc2cnc[nH]2)NC1=O)C(C)C | < 5.00 |
| CNCC(=O)N[C@@H](CCCNC(=N)N)C(=O)N[C@H](C(=O)N[C@H](Cc1ccc(O)cc1)C(=O)N1CCC[C@H]1C(=O)N[C@@H](Cc1cnc[nH]1)C(=O)N1CCC[C@H]1C(=O)N[C@@H](Cc1ccccc1)C(=O)O)C(C)C | 7.24 |
| CNCC(=O)N[C@@H](CCCNC(=N)N)C(=O)N[C@H](C(=O)N[C@@H](Cc1ccc(O)cc1)C(=O)N[C@@H]1CCSS[C@@H]2C[C@H](C(=O)N[C@@H](Cc3ccccc3)C(=O)O)N(C2)C(=O)[C@@H](Cc2cnc[nH]2)NC1=O)C(C)C | 7.70 |
| CNCC(=O)N[C@@H](CCCNC(=N)N)C(=O)N[C@H](C(=O)N[C@@H](Cc1ccc(O)cc1)C(=O)N[C@H]1CSSC(C)(C)[C@@H](C(=O)N[C@@H](Cc2ccccc2)C(=O)O)NC(=O)[C@H](Cc2cnc[nH]2)NC1=O)C(C)C (H-[Sar]RVYCH[Pen]F-OH; disulfide 5-7) | < 5.00 |
